Results on 1 compound are retold here after ChEMBL document CHEMBL1128453, “Peptidyl alpha-ketoheterocyclic inhibitors of human neutrophil elastase. 3. In vitro and in vivo potency of a series of peptidyl alpha-ketobenzoxazoles” (J Med Chem, 1995).

One may read the pKi as the negative decadic logarithm of the Ki, by convention in mol/L.

SMILES strings stand for the structures. pKi: −log10 of the molar value. Bounds are passed on as bounds.

The target of one assay is Chymotrypsinogen A (Bos taurus, UniProt P00766). As to the kind of experiment: Binding affinity towards chymotrypsin.
In another assay the target is T1, Cathepsin G (Homo sapiens, UniProt P08311).
T1 sequence (P08311 whole entry): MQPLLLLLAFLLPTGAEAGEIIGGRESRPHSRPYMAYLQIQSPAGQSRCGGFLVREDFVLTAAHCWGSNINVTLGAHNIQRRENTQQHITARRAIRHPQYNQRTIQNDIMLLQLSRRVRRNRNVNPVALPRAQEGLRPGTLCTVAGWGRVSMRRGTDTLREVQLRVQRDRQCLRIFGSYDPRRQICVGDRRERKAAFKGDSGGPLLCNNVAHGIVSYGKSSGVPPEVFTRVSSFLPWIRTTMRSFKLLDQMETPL
As to the kind of experiment: Binding affinity towards cathepsin G.

In the next assay the target is T2, Neutrophil elastase (Homo sapiens, UniProt P08246).
T2 sequence (P08246 whole entry): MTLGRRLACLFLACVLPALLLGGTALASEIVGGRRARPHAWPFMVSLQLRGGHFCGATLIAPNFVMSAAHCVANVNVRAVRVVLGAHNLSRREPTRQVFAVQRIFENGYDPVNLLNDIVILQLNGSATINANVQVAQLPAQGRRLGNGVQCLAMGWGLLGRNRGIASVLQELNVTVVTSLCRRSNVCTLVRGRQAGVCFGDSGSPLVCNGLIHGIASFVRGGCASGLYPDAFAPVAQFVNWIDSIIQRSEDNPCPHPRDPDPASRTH
As to the kind of experiment: Inhibition of human neutrophil elastase-catalyzed hydrolysis of the synthetic substrate MeO-Suc-Ala-Ala-Pro-Val-pNa.

For the next assay, the target named is T3, Papain (Carica papaya, UniProt P00784).
T3 sequence (P00784 whole entry): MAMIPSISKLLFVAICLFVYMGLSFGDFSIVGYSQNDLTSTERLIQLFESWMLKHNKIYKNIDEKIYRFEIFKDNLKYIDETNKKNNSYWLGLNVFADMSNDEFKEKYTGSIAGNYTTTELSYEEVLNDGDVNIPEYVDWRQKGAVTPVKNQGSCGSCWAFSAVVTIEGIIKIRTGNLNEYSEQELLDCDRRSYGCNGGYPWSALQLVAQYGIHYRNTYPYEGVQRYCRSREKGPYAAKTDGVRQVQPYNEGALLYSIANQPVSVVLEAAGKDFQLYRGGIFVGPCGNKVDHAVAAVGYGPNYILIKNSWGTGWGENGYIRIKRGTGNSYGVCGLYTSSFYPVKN
As to the kind of experiment: Binding affinity towards papain.

Assay [1] is described as follows: Percentage reduction in erythrocytes following elastase challenge/treatment. Details: concentration or dose not given beside the values. It counts as functional. In a few lines:
(§1)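 Male Syrian hamsters (90–110 g), anaesthetised with brevital sodium (30 mg/kg ip), received intratracheal HNE (400 μg in 0.01 M PBS). Test agent was given intratracheally, either admixed with the enzyme or predosed (shortest interval 6 h). Dose interval is the longest with significant lesion inhibition. At 24 h, wet lung weight/body weight and lavage red/white cells (Coulter) were measured. Results are % reduction scaled between the HNE and saline controls (p = 0.05).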

For a further assay, the target named is Prothrombin (Homo sapiens, UniProt P00734). As to the kind of experiment: Binding affinity towards thrombin.
A short description of assay [2]: Percent reduction in leukocytes following elastase challenge/treatment. Also on record: concentration or dose not given beside the values. It counts as functional. In a few lines: as §1
The target in the next assay is Serine protease 1 (Homo sapiens, UniProt P07477). As to the kind of experiment: Binding affinity towards trypsin.
Chain of Serine protease 1 (P07477 whole entry): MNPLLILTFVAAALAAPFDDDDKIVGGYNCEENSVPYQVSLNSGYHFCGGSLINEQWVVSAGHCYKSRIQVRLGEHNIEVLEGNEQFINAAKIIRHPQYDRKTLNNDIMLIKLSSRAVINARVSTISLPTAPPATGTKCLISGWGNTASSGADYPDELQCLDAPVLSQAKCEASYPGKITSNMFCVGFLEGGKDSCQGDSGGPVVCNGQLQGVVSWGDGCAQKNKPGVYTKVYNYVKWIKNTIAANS
Assay [3] deals with T4, Angiotensin-converting enzyme (Rattus norvegicus, UniProt P47820).
T4 sequence (P47820 whole entry): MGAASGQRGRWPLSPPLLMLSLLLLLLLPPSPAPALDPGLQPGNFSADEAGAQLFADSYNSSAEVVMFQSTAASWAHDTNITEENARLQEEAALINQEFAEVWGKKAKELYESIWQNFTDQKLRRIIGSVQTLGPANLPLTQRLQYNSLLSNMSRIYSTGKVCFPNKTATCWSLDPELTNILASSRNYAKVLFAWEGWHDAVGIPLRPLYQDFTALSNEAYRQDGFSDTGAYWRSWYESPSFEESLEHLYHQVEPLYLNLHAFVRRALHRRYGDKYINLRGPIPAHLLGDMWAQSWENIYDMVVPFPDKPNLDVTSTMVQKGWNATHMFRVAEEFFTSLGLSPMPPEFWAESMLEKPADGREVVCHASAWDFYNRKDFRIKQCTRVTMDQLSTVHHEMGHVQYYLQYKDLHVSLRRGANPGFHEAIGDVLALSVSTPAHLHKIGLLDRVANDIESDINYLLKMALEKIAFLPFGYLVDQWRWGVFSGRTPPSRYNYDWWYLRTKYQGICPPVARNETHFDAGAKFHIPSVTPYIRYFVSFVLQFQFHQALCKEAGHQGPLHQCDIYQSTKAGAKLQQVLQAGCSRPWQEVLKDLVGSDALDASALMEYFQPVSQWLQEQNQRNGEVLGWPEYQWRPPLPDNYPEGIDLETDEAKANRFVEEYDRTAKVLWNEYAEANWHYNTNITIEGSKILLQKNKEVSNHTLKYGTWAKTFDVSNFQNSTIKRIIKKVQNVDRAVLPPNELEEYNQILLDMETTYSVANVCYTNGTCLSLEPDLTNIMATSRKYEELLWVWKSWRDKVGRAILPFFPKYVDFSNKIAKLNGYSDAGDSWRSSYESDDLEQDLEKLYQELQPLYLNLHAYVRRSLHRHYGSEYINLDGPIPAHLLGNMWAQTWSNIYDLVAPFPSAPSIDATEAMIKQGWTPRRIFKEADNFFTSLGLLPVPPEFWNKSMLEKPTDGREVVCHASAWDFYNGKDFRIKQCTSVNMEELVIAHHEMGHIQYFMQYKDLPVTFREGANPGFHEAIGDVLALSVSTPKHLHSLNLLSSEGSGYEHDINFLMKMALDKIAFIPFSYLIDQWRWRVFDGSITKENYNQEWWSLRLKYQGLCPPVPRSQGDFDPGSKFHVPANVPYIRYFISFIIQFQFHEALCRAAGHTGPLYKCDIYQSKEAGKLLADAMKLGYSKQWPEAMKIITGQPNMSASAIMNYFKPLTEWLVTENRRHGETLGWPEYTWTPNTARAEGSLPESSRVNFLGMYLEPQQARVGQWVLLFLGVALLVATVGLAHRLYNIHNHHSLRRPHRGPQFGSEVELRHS
As to the kind of experiment: Biological activity was measured against Angiotensin I converting enzyme.

The target in assay [4] is T5, Neutrophil elastase (Homo sapiens) (UniProt P08246).
T5 sequence (whole entry): T2 sequence (P08246 whole entry)
The conditions noted are these: Lung.

For the compound `CC(C)[C@H](NC(=O)[C@@H]1CCCN1C(=O)[C@@H](NC(=O)c1ccc(C(=O)NS(=O)(=O)c2ccc(Cl)cc2)cc1)C(C)C)C(=O)c1nc2cc(C(N)=O)ccc2o1`, the pKi was 4.04 on Chymotrypsinogen A; less than 2.70 on Cathepsin G; 9.70 on Neutrophil elastase; less than 3.70 at Papain; less than 4.30 on Prothrombin; less than 4.30 at Serine protease 1. The same compound gave a pKi in assay [3] of less than 3.70. In addition, the Reduction in assay [1] is on record as 64%; in [2], 53%. Moreover, the Lw/Bw in [4] came out at 54.
